{
  "source": "ChEMBL document CHEMBL1130401",
  "about": "“Retinoic acid conjugates as potential antitumor agents: synthesis and biological activity of conjugates with Ara-A, Ara-C, 3(2H)-furanone, and aniline mustard moieties” (J Med Chem, 1997)",
  "key": {"[1]": {"system": "HL-60", "assay": "Differentiating activity of compound in HL60 cells at conc 0.016 ug/mL", "format": "functional, Homo sapiens", "in_short": "(§1)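 10⁶ HL-60 cells were exposed to compound for 6 days, then resuspended in RPMI-1640 with 20% FBS and 2 mM L-glutamine. An equal volume of fresh NBT solution (2 mg/mL, with PMA 200 ng/mL in PBS pH 7.2) was added and incubated 40 min at 37 °C with shaking. Cells were chilled, pelleted and resuspended. Formazan-positive cells were counted by hemocytometer (≥200 cells scored). Untreated cultures served as controls.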"}, "[2]": {"system": "HL-60", "assay": "Differentiating activity of compound in HL60 cells at conc 0.4 ug/mL", "format": "functional, Homo sapiens", "in_short": "as §1"}, "[3]": {"system": "HL-60", "assay": "The cytotoxic activity in HL-60 cells", "format": "functional, cell-based", "conditions": "Homo sapiens", "in_short": "(§2)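 HL-60 cells from ATCC. Each well received 7.5 × 10⁴ cells plus test compound. Cells grew for 72 h at 37 °C in humidified, CO₂-controlled air, with growth linear over this period. Cells were then counted in a Coulter counter. IC50 is the concentration that cut cell number by 50%.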"}, "[4]": {"system": "HL-60", "assay": "Differentiating activity of compound in HL60 cells at conc 0.08 ug/mL", "format": "functional, Homo sapiens", "in_short": "as §1"}, "[5]": {"system": "HL-60", "assay": "Differentiating activity of compound in HL60 cells at conc 0.05 ug/mL", "format": "functional, Homo sapiens", "in_short": "as §1"}, "[6]": {"system": "HL-60", "assay": "Differentiating activity of compound in HL60 cells at conc 0.2 ug/mL", "format": "functional, Homo sapiens", "in_short": "as §1"}, "[7]": {"system": "HL-60", "assay": "(§3) Differentiating activity of compound in HL60 cells at conc 1 ug/mL", "format": "functional, Homo sapiens", "in_short": "as §1"}, "[8]": {"system": "HL-60", "assay": "(§4) Differentiating activity of compound in HL60 cells at conc 4 ug/mL", "format": "functional, Homo sapiens", "in_short": "as §1"}, "[9]": {"system": "HL-60", "assay": "Differentiating activity of compound in HL60 cells at conc 0.32 ug/mL", "format": "functional, Homo sapiens", "in_short": "as §1"}, "[10]": {"system": "HL-60", "assay": "Differentiating activity of compound in HL60 cells at conc 2 ug/mL", "format": "functional, Homo sapiens", "in_short": "as §1"}, "[11]": {"system": "HL-60", "assay": "Differentiating activity of compound in HL60 cells at conc 0.5 ug/mL", "format": "functional, Homo sapiens", "in_short": "as §1"}, "[12]": {"system": "HL-60", "assay": "Differentiating activity of compound in HL60 cells at conc 50 ug/mL", "format": "functional, Homo sapiens", "in_short": "as §1"}, "[13]": {"system": "HL-60", "assay": "Differentiating activity of compound in HL60 cells at conc 10 ug/mL", "format": "functional, Homo sapiens", "in_short": "as §1"}, "[14]": {"system": "HL-60", "assay": "Differentiating activity of compound in HL60 cells at conc 0.0003 ug/mL", "format": "functional, Homo sapiens"}, "[15]": {"system": "HL-60", "assay": "Differentiating activity of compound in HL60 cells at conc 0.003 ug/mL", "format": "functional, Homo sapiens"}, "[16]": {"system": "HL-60", "assay": "Differentiating activity of compound in HL60 cells at conc 0.03 ug/mL", "format": "functional, Homo sapiens"}, "[17]": {"system": "HL-60", "assay": "as §4", "format": "functional, Homo sapiens", "in_short": "(§5)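 HL-60 (ATCC) cells exposed to compound for 6 days; 10⁶ cells resuspended in 1 mL RPMI-1640 with 20% FBS and 2 mM L-glutamine, mixed with 1 mL fresh NBT (2 mg/mL) containing PMA 200 ng/mL in PBS pH 7.2, 40 min at 37 °C shaking, ice-stopped, pelleted. Formazan-positive cells counted by hemocytometer light microscopy, ≥200 cells scored; value = % NBT-positive cells.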", "remark": "listed apart in the source"}, "[18]": {"system": "HL-60", "assay": "as §3", "format": "functional, Homo sapiens", "in_short": "as §5", "remark": "listed apart in the source"}, "[19]": {"system": "HL-60", "assay": "Cytotoxic activity in HL-60 cells", "format": "functional, cell-based", "conditions": "Homo sapiens", "in_short": "as §2"}, "[20]": {"system": "HL-60", "assay": "Differentiating activity of compound in HL60 cells at conc 5.6 ug/mL", "format": "functional, Homo sapiens"}, "[21]": {"system": "HL-60", "assay": "Differentiating activity of compound in HL60 cells at conc 2.8 ug/mL", "format": "functional, Homo sapiens"}, "[22]": {"system": "HL-60", "assay": "Differentiating activity of compound in HL60 cells at conc 1.4 ug/mL", "format": "functional, Homo sapiens"}},
  "data": [
    {"smiles": "Nc1ccn([C@@H]2O[C@H](CO)[C@@H](O)[C@@H]2O)c(=O)n1", "note": "[CYTARABINE]", "values": [
      {"measurement": "NBT positive cells", "setting": "[1]", "value": 8, "unit": "%"},
      {"measurement": "NBT positive cells", "setting": "[2]", "value": 20, "unit": "%"},
      {"measurement": "IC50", "setting": "[3]", "value": 0.029, "unit": "µg/mL"},
      {"measurement": "NBT positive cells", "setting": "[4]", "value": 5, "unit": "%"}
    ]},
    {"smiles": "CC1=C(/C=C/C(C)=C/C=C/C(C)=C/C(=O)Nc2ncnc3c2ncn3[C@@H]2O[C@H](CO)C(O)[C@@H]2O)C(C)(C)CCC1", "note": "(some centres not stated)", "values": [
      {"measurement": "NBT positive cells", "setting": "[5]", "value": 41, "unit": "%"},
      {"measurement": "IC50", "setting": "[3]", "value": "< 0.32", "unit": "µg/mL"},
      {"measurement": "NBT positive cells", "setting": "[6]", "value": 46, "unit": "%"}
    ]},
    {"smiles": "CC1=C(/C=C/C(C)=C/C=C/C(C)=C/C(=O)NCCCNC(=O)/C=C(C)/C=C/C=C(C)/C=C/C2=C(C)CCCC2(C)C)C(C)(C)CCC1", "values": [
      {"measurement": "NBT positive cells", "setting": "[7]", "value": 33, "unit": "%"},
      {"measurement": "NBT positive cells", "setting": "[8]", "value": 65, "unit": "%"},
      {"measurement": "IC50", "setting": "[3]", "value": 3.71, "unit": "µg/mL"}
    ]},
    {"smiles": "CC1=C(/C=C/C(C)=C/C=C/C(C)=C/C(=O)OC/C=C(\\C)C2=CC(=O)C(C)(C)O2)C(C)(C)CCC1", "values": [
      {"measurement": "NBT positive cells", "setting": "[9]", "value": 34, "unit": "%"},
      {"measurement": "IC50", "setting": "[3]", "value": "< 0.32", "unit": "µg/mL"},
      {"measurement": "NBT positive cells", "setting": "[4]", "value": 33, "unit": "%"}
    ]},
    {"smiles": "CC1=C(/C=C/C(C)=C/C=C/C(C)=C/C(=O)Nc2ncnc3c2ncn3[C@@H]2O[C@@H]3CO[Si](C(C)C)(C(C)C)O[Si](C(C)C)(C(C)C)OC3[C@@H]2O)C(C)(C)CCC1", "note": "(some centres not stated)", "values": [
      {"measurement": "NBT positive cells", "setting": "[10]", "value": 31, "unit": "%"},
      {"measurement": "IC50", "setting": "[3]", "value": 2.08, "unit": "µg/mL"},
      {"measurement": "NBT positive cells", "setting": "[11]", "value": 31, "unit": "%"}
    ]},
    {"smiles": "Nc1ncnc2c1ncn2[C@@H]1O[C@H](CO)[C@@H](O)[C@@H]1O", "note": "[VIDARABINE]", "values": [
      {"measurement": "IC50", "setting": "[3]", "value": 20.9, "unit": "µg/mL"},
      {"measurement": "NBT positive cells", "setting": "[12]", "value": 12, "unit": "%"},
      {"measurement": "NBT positive cells", "setting": "[13]", "value": 9, "unit": "%"}
    ]},
    {"smiles": "CC1=C(/C=C/C(C)=C/C=C/C(C)=C/C(=O)O)C(C)(C)CCC1", "note": "[TRETINOIN]", "values": [
      {"measurement": "NBT positive cells", "setting": "[14]", "value": 34, "unit": "%"},
      {"measurement": "NBT positive cells", "setting": "[15]", "value": 67, "unit": "%"},
      {"measurement": "NBT positive cells", "setting": "[16]", "value": 89, "unit": "%"}
    ]},
    {"smiles": "CC1=C(/C=C/C(C)=C/C=C/C(C)=C/C(=O)Nc2ccc(N(CCCl)CCCl)cc2)C(C)(C)CCC1", "values": [
      {"measurement": "NBT positive cells", "setting": "[17]", "value": 43, "unit": "%"},
      {"measurement": "NBT positive cells", "setting": "[18]", "value": 24, "unit": "%"},
      {"measurement": "IC50", "setting": "[3]", "value": 3.7, "unit": "µg/mL"}
    ]},
    {"smiles": "CC1=C(/C=C/C(C)=C/C=C/C(C)=C/C(=O)O[C@H]2C(O)[C@@H](CO)O[C@H]2n2cnc3c(N)ncnc32)C(C)(C)CCC1", "note": "(some centres not stated)", "values": [
      {"measurement": "NBT positive cells", "setting": "[10]", "value": 36, "unit": "%"},
      {"measurement": "IC50", "setting": "[3]", "value": 1.96, "unit": "µg/mL"},
      {"measurement": "NBT positive cells", "setting": "[11]", "value": 34, "unit": "%"}
    ]},
    {"smiles": "CC1=C(/C=C/C(C)=C/C=C/C(C)=C/C(=O)Nc2ccn([C@@H]3O[C@@H]4CO[Si](C(C)C)(C(C)C)O[Si](C(C)C)(C(C)C)OC4[C@@H]3O)c(=O)n2)C(C)(C)CCC1", "note": "(some centres not stated)", "values": [
      {"measurement": "NBT positive cells", "setting": "[5]", "value": 44, "unit": "%"},
      {"measurement": "IC50", "setting": "[19]", "value": "< 0.32", "unit": "µg/mL"},
      {"measurement": "NBT positive cells", "setting": "[6]", "value": 54, "unit": "%"}
    ]},
    {"smiles": "C[S+](C)[O-]", "note": "[DIMETHYL SULFOXIDE]", "values": [
      {"measurement": "NBT positive cells", "setting": "[20]", "value": 53, "unit": "%"},
      {"measurement": "NBT positive cells", "setting": "[21]", "value": 28, "unit": "%"},
      {"measurement": "NBT positive cells", "setting": "[22]", "value": 12, "unit": "%"}
    ]},
    {"smiles": "CC1=C(/C=C/C(C)=C/C=C/C(C)=C/C(=O)Nc2ccn([C@@H]3O[C@H](CO)C(O)[C@@H]3O)c(=O)n2)C(C)(C)CCC1", "note": "(some centres not stated)", "values": [
      {"measurement": "NBT positive cells", "setting": "[9]", "value": 37, "unit": "%"},
      {"measurement": "IC50", "setting": "[3]", "value": "< 0.32", "unit": "µg/mL"},
      {"measurement": "NBT positive cells", "setting": "[4]", "value": 29, "unit": "%"}
    ]}
  ]
}
